Source: PubChem (several laboratories)
Only some compounds are listed: those with a hit (about 2.2% of all), similar ones and a draw of the others.
BaF3 parental: parental Ba/F3 viability inhibition as JAK2V617F counter-screen | CellTiter-Glo ATP luminescence | inhibition, % at 5.6 µM | hit rate 1.1% among 220,000 | AID 1486;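 active means inhibition above a per-campaign cutoff, the mean inhibition of all tested compounds plus 3 SD, cut at about 27% in these data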;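 further: 0% = DMSO wells and 100% = JAK Inhibitor I control wells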
MT stabilize HCS: stabilizes microtubules in HeLa cells; HeLa tubulin immunostaining HCS, 24 h; share of cells brighter than vehicle mean+2SD; % tubulin-high responders, % at 10 µM; hit rate 0.83% among 200,000;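 active means plate Z-score above 3 for both tubulin-high and condensed-nucleus cell shares, with cell loss under 80%, at 10 µM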;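 further: anti alpha tubulin signal scored within the nucleus-defined area of each cell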
bCat nuc transl: alters nuclear translocation of beta-catenin in HeLa cells | AID 1665 | immunofluorescence imaging | hit rate 0.3% among 190,000 | nuclear translocation activity, % at 5 µM;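 active means nuclear translocation activity above 50% at 5 µM, with a well cell count of 50 or more; inconclusive means wells under 50 cells across six images, flagged as toxic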;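 further: per-cell ratio of nuclear to cytoplasmic median beta-catenin stain intensity; plate controls were DMSO negative control for no effect and GSK-3 inhibitor IX positive control for full effect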
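assay system = human HeLa cells, endogenous beta-catenin | times = compound treatment 24 h, 37°C, 5% CO2 | detection = Anti-beta-catenin immunofluorescence on PFA-fixed, Triton-permeabilized cells, DAPI nuclei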
Ba/F3 V617F tox: lowers viability of Ba/F3 cells expressing EpoR and JAK2V617F; ATP luminescence; inhibition, % at 5.6 µM; hit rate 1.1% among 220,000;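 active means inhibition above the campaign mean plus 3 SD over all tested compounds, cut at about 24% in these data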;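 further: cytokine-independent growth of Ba/F3 cells driven by EpoR plus mutant JAK2; 0% = DMSO-treated cells and 100% = JAK inhibitor I control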
IEC-6 tox: IEC-6 cytotoxicity, counter-screen for KLF5 inhibitors. luminescence viability. AID 1825. hit rate 0.78% among 290,000. inhibition, % at 5 µM; in the data active means inhibition above about 22%;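 further: 0% = plate median of test compound wells and 100% = cytotoxic reference compound wells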
APP transl inh: APP translation inhibition; SH-SY5Y APP 5'UTR-luciferase reporter, luminescence; inhibition, % at 2 µM; hit rate 0.82% among 190,000; AID 1285;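 active means inhibition above a set limit, derived from the sample mean plus 3 SD, cut at about 45% in these data; inconclusive means one replicate passes the limit while the other fails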
Starred values were filed as active, the others as inactive.

Results for Brc1c(C[n+]2ccccc2)nc2ccccn12 ?
BaF3 parental: -1; bCat nuc transl: 1; Ba/F3 V617F tox: 7; IEC-6 tox: 0

Results for CC(=O)n1cc(-c2ccncc2)c2ccccc21 ?
BaF3 parental: 8; MT stabilize HCS: 7; bCat nuc transl: 4; Ba/F3 V617F tox: -1; IEC-6 tox: 3; APP transl inh: 46*

What do the screens show for `COc1ccc(Nc2oc(-c3ccc(OC)cc3)nc2C#N)cc1`?
BaF3 parental: -2; bCat nuc transl: 0; Ba/F3 V617F tox: 1; IEC-6 tox: 6

Results for Cc1cc(N2CCN(Cc3cn(C)nc3-c3cccc(Cl)c3)CC2)cc(C)n1 ?
BaF3 parental: 2; MT stabilize HCS: 17; bCat nuc transl: 73*; Ba/F3 V617F tox: 2; IEC-6 tox: 11; APP transl inh: 60*

Results for CC(=O)Oc1ccc2nc(/C=C/c3ccccc3)oc(=O)c2c1 ?
IEC-6 tox: 0

What do the screens show for `Cc1cccc(Oc2ccc(NC(=O)c3ccccc3C(=O)O)cc2)c1C`?
BaF3 parental: 4; MT stabilize HCS: 0; bCat nuc transl: 0; Ba/F3 V617F tox: -3; IEC-6 tox: 2; APP transl inh: -6

Results for O=S(=O)(/N=C(/Nc1ccccn1)c1ccccc1)c1ccc(F)cc1 ?
IEC-6 tox: 0

Results for COc1ccc(NC2CCCN(C(=O)c3c(C)noc3C)C2)cc1 (stereo not given) ?
IEC-6 tox: -1

How did COc1ccc(Nc2ncnc3ccccc23)c(OC)c1 do in these assays?
BaF3 parental: 5; MT stabilize HCS: 3; bCat nuc transl: 7; Ba/F3 V617F tox: -1; IEC-6 tox: 4; APP transl inh: -4

What do the screens show for `CN(CC1CCCO1)S(=O)(=O)c1ccc(C(=O)Nc2ccccc2F)cc1` (stereo not given)?
IEC-6 tox: -6

Results for C#CC(=O)N(c1cccc(OC)c1)C(C(=O)NC1CCCC1)c1cccs1 (stereo not given) ?
BaF3 parental: 80*; MT stabilize HCS: 3; bCat nuc transl: inconclusive; Ba/F3 V617F tox: 101*; IEC-6 tox: 100*; APP transl inh: 19

How did CCc1ccc(NC(=O)COc2ccc(F)cc2C(=O)c2cnn(-c3ccccc3)c2)cc1 do in these assays?
BaF3 parental: 3; MT stabilize HCS: 20*; bCat nuc transl: 0; Ba/F3 V617F tox: -1; IEC-6 tox: -6; APP transl inh: -50

How did CC(C)OC(=O)c1cc(C(=O)c2cc(Br)ccc2O)coc1=N do in these assays?
BaF3 parental: 0; MT stabilize HCS: 3; bCat nuc transl: 0; Ba/F3 V617F tox: 0; IEC-6 tox: 1; APP transl inh: -1

How did CC(=O)Nc1cccc(/C(C)=N/N2C(C)CCCC2C)c1 (stereo not given) do in these assays?
IEC-6 tox: 4

What do the screens show for `Cc1c(O)nc(SCC(=O)Nc2nccs2)n(-c2ccccc2F)c1=O`?
IEC-6 tox: 7

How did C=CCN1C(=Nc2cccnc2)SCC1(O)c1ccc(C)cc1 (stereo not given) do in these assays?
BaF3 parental: 33*; MT stabilize HCS: 5; bCat nuc transl: 3; Ba/F3 V617F tox: 10; IEC-6 tox: 0; APP transl inh: 4

What do the screens show for `CCC(=O)N/C(N)=N/c1nc(C)c2cc(OC)ccc2n1`?
BaF3 parental: 27*; MT stabilize HCS: 2; Ba/F3 V617F tox: 23; IEC-6 tox: 3; APP transl inh: -27

What do the screens show for `Cc1ccc(C(C)C)c(OCc2nn(CC(=O)c3ccc(OC(F)F)cc3)c3[n+]2CCCCC3)c1`?
BaF3 parental: 30*; MT stabilize HCS: 48; bCat nuc transl: -4; Ba/F3 V617F tox: 49*; IEC-6 tox: -1; APP transl inh: 9

How did O=C(N/N=C\c1cccc(Cl)c1)c1n[nH]c2c1CCCC2 do in these assays?
BaF3 parental: 7; MT stabilize HCS: 5; bCat nuc transl: -2; Ba/F3 V617F tox: 1; IEC-6 tox: 4; APP transl inh: -156

Results for O=C(Nc1nnc(-c2ccc(F)cc2)o1)c1cccc([N+](=O)[O-])c1 ?
BaF3 parental: 10; MT stabilize HCS: 2; bCat nuc transl: -2; Ba/F3 V617F tox: 1; IEC-6 tox: 98*; APP transl inh: -20

Results for COc1ccc(/C=N/NC(=O)c2cccc(Br)c2)cc1Cn1cc(Cl)cn1 ?
BaF3 parental: 5; MT stabilize HCS: 41*; Ba/F3 V617F tox: 1; IEC-6 tox: 6; APP transl inh: 0

Results for CCOc1cc(S(=O)(=O)n2ccnc2)ccc1Br ?
BaF3 parental: 5; MT stabilize HCS: 5; bCat nuc transl: 0; Ba/F3 V617F tox: 2; IEC-6 tox: 1; APP transl inh: 1

Results for COc1ccc(S(=O)(=O)N(C)c2nc3ccccc3n3c(CC(C)C)nnc23)cc1 ?
IEC-6 tox: -4

Results for COc1cc(/C=C(\C#N)c2ccccn2)cc(OC)c1O ?
BaF3 parental: -1; bCat nuc transl: 3; Ba/F3 V617F tox: 6; IEC-6 tox: 0

What do the screens show for `O=c1c(Cl)c(Cl)cnn1Cc1ccccc1Cl`?
BaF3 parental: 25; MT stabilize HCS: 3; bCat nuc transl: -1; Ba/F3 V617F tox: 16; IEC-6 tox: 9; APP transl inh: 92*

Results for O=C(Nc1cccn(Cc2c(F)cccc2Cl)c1=O)NC1CCCCC1 ?
BaF3 parental: 2; MT stabilize HCS: 17*; bCat nuc transl: -1; Ba/F3 V617F tox: -1; IEC-6 tox: -5; APP transl inh: 3

How did CC(=O)c1ccc(-n2cc(-c3ccc(C(C)(C)C)cc3)[n+]3c2SCCC3)cc1 do in these assays?
BaF3 parental: 62*; MT stabilize HCS: 4; bCat nuc transl: 2; Ba/F3 V617F tox: 55*; IEC-6 tox: 5; APP transl inh: -19

What do the screens show for `CCc1nnc(NC(=O)CCN(c2cc(C)cc(C)c2)S(=O)(=O)c2ccc(Cl)cc2)s1`?
BaF3 parental: 7; MT stabilize HCS: 19*; bCat nuc transl: 0; Ba/F3 V617F tox: 1; IEC-6 tox: 1; APP transl inh: 1

How did Cc1ccc2nc(NC(=O)CCCC(=O)O)sc2c1 do in these assays?
BaF3 parental: 2; MT stabilize HCS: 3; bCat nuc transl: -3; Ba/F3 V617F tox: 2; IEC-6 tox: -3; APP transl inh: 60*

What do the screens show for `COc1cccc(OC)c1-c1nn2c(-c3cc(-c4ccccc4)n[nH]3)nnc2s1`?
BaF3 parental: 5; MT stabilize HCS: 40*; bCat nuc transl: 37; Ba/F3 V617F tox: 4; IEC-6 tox: 1; APP transl inh: 8

What do the screens show for `O=C(Nc1ccccc1C(=O)O)c1ccc(NC(=O)C2CCCCC2)cc1`?
IEC-6 tox: 4

What do the screens show for `COP(=O)(OC)c1nc(-c2cccc3ccccc23)oc1N1CCOCC1`?
BaF3 parental: 28*; MT stabilize HCS: 2; bCat nuc transl: -4; Ba/F3 V617F tox: -1; IEC-6 tox: 5; APP transl inh: -28
